From ChEMBL document CHEMBL1143121, “Is adamantane a suitable substituent to pre-organize the acid orientation in E-selectin antagonists?” (Bioorg Med Chem, 2008) come the findings set out here.

The target in one experiment is T1, E-selectin (Homo sapiens, UniProt P16581).
T1 sequence (P16581 whole entry): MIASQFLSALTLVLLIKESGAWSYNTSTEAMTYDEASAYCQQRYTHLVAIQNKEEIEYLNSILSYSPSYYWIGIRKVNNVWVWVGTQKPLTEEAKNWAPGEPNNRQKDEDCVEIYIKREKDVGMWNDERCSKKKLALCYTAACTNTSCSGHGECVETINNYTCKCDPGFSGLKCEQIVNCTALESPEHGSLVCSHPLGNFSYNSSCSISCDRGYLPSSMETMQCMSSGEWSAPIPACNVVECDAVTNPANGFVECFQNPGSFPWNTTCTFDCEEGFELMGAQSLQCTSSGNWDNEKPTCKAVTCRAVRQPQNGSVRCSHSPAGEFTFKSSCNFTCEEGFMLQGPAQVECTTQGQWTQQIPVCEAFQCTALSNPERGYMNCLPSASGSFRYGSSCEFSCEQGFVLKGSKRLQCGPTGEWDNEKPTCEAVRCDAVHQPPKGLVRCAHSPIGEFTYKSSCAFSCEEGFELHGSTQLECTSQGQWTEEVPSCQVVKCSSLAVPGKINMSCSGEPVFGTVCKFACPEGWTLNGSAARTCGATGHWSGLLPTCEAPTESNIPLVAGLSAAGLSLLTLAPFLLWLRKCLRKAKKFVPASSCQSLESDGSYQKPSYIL
As to the kind of experiment: Binding affinity to E-selectin. A digest of the protocol: (§1)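 Competitive binding ELISA against E-selectin, run by a previously published procedure. A reference antagonist was included in the assay for relative comparison. The acid test compounds were purified by size exclusion chromatography to remove traces of polyanionic ion-exchange resin that could give false positives.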

In experiment [1] the target is T2, E-selectin (Homo sapiens) (UniProt P16581).
T2 sequence (whole entry): T1 sequence (P16581 whole entry)
Description: Binding affinity to E-selectin relative to (2S,4S,5R,6R)-5-acetamido-2-((2R,3S,4S,5R,6R)-3,5-dihydroxy-2-(hydroxymethyl)-6-((1R,2R)-2-((2S,3S,4R,5S,6S)-3,4,5-trihydroxy-6-methyl-tetrahydro-2H-pyran-2-yloxy)cyclohexyloxy)-tetrahydro-2H-pyran-4-yloxy)-4-hydroxy-6-((1R,2R)-1,2,3-trihydroxypropyl)-tetrahydro-2H-pyran-2-carboxylic acid. A digest of the protocol: as §1

Bounds are passed on as bounds.

For orientation: IC50 means the concentration at which inhibition is half-maximal. In the case of `CC(=O)N[C@H]1[C@H]([C@H](O)[C@H](O)CO)O[C@@](O[C@H]2[C@@H](O)[C@@H](CO)O[C@@H](O[C@@H]3CCCC[C@H]3O[C@@H]3O[C@@H](C)[C@@H](O)[C@@H](O)[C@@H]3O)[C@@H]2O)(C(=O)O)C[C@@H]1O`, on E-selectin, the IC50 was determined as 600 µM.

In the case of `C[C@H](O[C@H]1[C@@H](O)[C@@H](CO)O[C@@H](O[C@@H]2CCCC[C@H]2O[C@@H]2O[C@@H](C)[C@@H](O)[C@@H](O)[C@@H]2O)[C@@H]1O)C(=O)O`, in experiment [1], the Activity was 2.4.

As for `C[C@@H]1O[C@@H](O[C@@H]2CCCC[C@H]2O[C@@H]2O[C@H](CO)[C@H](O)[C@H](O[C@H](C)C(=O)O)[C@H]2O)[C@@H](O)[C@H](O)[C@@H]1O`, in experiment [1], the Activity is > 10.

In the case of `C[C@@H]1O[C@@H](O[C@@H]2CCCC[C@H]2O[C@@H]2O[C@H](CO)[C@H](O)[C@H](OCC(=O)O)[C@H]2O)[C@@H](O)[C@H](O)[C@@H]1O`, in experiment [1], the Activity was > 10.

The compound `CC(=O)N[C@@H]1[C@@H](O[C@@H]2O[C@@H](C)[C@@H](O)[C@@H](O)[C@@H]2O)[C@H](O[C@@H]2O[C@H](CO)[C@H](O)[C@H](O[C@]3(C(=O)O)C[C@H](O)[C@@H](NC(C)=O)[C@H]([C@H](O)[C@H](O)CO)O3)[C@H]2O)[C@@H](CO)O[C@H]1O` showed an IC50 on E-selectin of 1000 µM.

For `C[C@@H]1O[C@@H](O[C@@H]2CCCC[C@H]2O[C@@H]2O[C@H](CO)[C@H](O)[C@H](O[C@H](CC3CCCCC3)C(=O)O)[C@H]2O)[C@@H](O)[C@H](O)[C@@H]1O`, the Activity in experiment [1] was > 10.

Turning to `C[C@@H]1O[C@@H](O[C@@H]2CCCC[C@H]2O[C@@H]2O[C@H](CO)[C@H](O)[C@H](O[C@H](Cc3ccccc3)C(=O)O)[C@H]2O)[C@@H](O)[C@H](O)[C@@H]1O`, the Activity in experiment [1] is > 10.

With `C[C@@H]1O[C@@H](O[C@@H]2CCCC[C@H]2O[C@@H]2O[C@H](CO)[C@H](O)[C@H](O[C@@H](CC34CC5CC(CC(C5)C3)C4)C(=O)O)[C@H]2O)[C@@H](O)[C@H](O)[C@@H]1O`, the Activity in experiment [1] worked out at 0.32.

Take `C[C@@H]1O[C@@H](O[C@@H]2CCCC[C@H]2O[C@@H]2O[C@H](CO)[C@H](O)[C@H](O[C@H](CC34CC5CC(CC(C5)C3)C4)C(=O)O)[C@H]2O)[C@@H](O)[C@H](O)[C@@H]1O`: the Activity in experiment [1] is > 10.

As for `C[C@@H]1O[C@@H](O[C@@H]2CCCC[C@H]2O[C@@H]2O[C@H](CO)[C@H](O)[C@H](O[C@@H](CC3CCCCC3)C(=O)O)[C@H]2O)[C@@H](O)[C@H](O)[C@@H]1O`, the Activity in experiment [1] was found to be 0.15.

Take `C[C@@H]1O[C@@H](O[C@@H]2CCCC[C@H]2O[C@@H]2O[C@H](CO)[C@H](O)[C@H](O[C@@H](Cc3ccccc3)C(=O)O)[C@H]2O)[C@@H](O)[C@H](O)[C@@H]1O`: in experiment [1], the Activity was found to be 0.6.
